Test results reported in ChEMBL document CHEMBL3585276, “Topoisomerase I and II inhibitory activity, cytotoxicity, and structure-activity relationship study of dihydroxylated 2,6-diphenyl-4-aryl pyridines” (Bioorg Med Chem, 2015).

What was measured:
T47D = assay: Cytotoxicity against human T47D cells measured on day 4 by CCK8 assay; assay type: functional, cell-based; conditions: 96 h
Method in brief: (§1)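 Cells seeded at […], grown overnight in medium with 10% FBS at 37 °C under 5% CO2. On day 2 they were serum-starved 4 h, then exposed to graded compound concentrations. On day 4 CCK-8 was added for a further 4 h and absorbance read at 450 nm. IC50 came from a four-parameter logistic fit, mean ± SD of three experiments in triplicate.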

HCT-15 = assay: Cytotoxicity against human HCT15 cells measured on day 4 by CCK8 assay; assay type: functional, cell-based; conditions: HCT-15, 96 h; method in brief: as §1
[1] = molecular target: DNA topoisomerase 2-alpha (Homo sapiens) (UniProt P11388); assay: Inhibition of recombinant human DNA topoisomerase-2alpha using supercoiled pBR322 plasmid DNA as substrate at 100 uM after 30 mins by agarose gel electrophoresis relative to control
Chain of DNA topoisomerase 2-alpha (Homo sapiens) (P11388 whole entry): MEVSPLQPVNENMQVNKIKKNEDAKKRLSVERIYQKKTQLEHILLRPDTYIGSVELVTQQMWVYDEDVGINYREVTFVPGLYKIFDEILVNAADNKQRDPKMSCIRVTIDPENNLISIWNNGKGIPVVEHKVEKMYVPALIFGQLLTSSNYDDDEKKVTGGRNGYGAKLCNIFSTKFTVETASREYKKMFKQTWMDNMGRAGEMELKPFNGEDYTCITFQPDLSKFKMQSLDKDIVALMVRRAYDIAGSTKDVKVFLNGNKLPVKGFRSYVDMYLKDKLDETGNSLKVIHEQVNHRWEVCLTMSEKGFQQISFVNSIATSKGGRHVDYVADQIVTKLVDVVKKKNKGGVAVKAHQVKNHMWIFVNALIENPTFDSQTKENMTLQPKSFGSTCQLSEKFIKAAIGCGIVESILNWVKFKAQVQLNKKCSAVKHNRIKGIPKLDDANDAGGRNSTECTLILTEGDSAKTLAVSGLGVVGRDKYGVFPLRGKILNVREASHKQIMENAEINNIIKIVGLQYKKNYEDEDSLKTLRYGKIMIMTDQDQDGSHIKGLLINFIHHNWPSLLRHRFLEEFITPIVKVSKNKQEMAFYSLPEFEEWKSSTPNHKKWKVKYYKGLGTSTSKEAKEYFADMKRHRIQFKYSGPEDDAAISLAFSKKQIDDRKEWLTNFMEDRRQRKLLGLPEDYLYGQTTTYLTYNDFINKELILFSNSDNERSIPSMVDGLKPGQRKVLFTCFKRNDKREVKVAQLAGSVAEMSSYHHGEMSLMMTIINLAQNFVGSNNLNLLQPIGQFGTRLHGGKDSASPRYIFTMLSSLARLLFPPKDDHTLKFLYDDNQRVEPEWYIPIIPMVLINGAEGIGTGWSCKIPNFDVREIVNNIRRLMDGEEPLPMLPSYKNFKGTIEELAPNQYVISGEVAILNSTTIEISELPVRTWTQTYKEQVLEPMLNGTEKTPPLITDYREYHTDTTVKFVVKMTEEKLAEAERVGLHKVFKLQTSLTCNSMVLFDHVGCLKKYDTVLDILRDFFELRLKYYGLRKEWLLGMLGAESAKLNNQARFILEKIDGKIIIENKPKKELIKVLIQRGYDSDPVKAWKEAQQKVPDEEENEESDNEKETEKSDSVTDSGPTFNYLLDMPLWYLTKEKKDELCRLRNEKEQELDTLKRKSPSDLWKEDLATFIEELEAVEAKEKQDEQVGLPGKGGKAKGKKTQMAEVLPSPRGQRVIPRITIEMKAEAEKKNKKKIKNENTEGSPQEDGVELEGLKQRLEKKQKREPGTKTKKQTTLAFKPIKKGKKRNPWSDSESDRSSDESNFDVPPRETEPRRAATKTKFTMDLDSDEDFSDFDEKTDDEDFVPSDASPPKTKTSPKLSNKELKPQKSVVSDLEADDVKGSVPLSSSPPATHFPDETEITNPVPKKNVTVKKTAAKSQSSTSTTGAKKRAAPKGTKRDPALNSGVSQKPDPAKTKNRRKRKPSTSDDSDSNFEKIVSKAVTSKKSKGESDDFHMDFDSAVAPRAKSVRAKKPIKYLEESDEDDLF
Method in brief: (§2)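 200 ng supercoiled pBR322 with 1 unit human topo II, incubated 30 min at 30 °C with or without compound in 10 mM Tris–HCl pH 7.9, 50 mM NaCl, 5 mM MgCl2, 1 mM EDTA, 1 mM ATP and 15 µg/mL BSA. Reaction was stopped with 7 mM EDTA and run on 1% agarose in TAE at 25 V. Gel was stained with ethidium bromide, visualized under UV, and supercoiled DNA quantitated densitometrically.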

DU-145 = assay: Cytotoxicity against human DU145 cells measured on day 4 by CCK8 assay; assay type: functional, cell-based; conditions: DU-145, 96 h; method in brief: as §1
[2] = molecular target: T1, DNA topoisomerase 1 (Homo sapiens) (UniProt P11387); assay: Inhibition of recombinant human DNA topoisomerase-1 assessed as relaxation of supercoiled DNA pBR322 at 100 uM after 30 mins by agarose gel electrophoresis relative to control
T1 sequence (whole entry): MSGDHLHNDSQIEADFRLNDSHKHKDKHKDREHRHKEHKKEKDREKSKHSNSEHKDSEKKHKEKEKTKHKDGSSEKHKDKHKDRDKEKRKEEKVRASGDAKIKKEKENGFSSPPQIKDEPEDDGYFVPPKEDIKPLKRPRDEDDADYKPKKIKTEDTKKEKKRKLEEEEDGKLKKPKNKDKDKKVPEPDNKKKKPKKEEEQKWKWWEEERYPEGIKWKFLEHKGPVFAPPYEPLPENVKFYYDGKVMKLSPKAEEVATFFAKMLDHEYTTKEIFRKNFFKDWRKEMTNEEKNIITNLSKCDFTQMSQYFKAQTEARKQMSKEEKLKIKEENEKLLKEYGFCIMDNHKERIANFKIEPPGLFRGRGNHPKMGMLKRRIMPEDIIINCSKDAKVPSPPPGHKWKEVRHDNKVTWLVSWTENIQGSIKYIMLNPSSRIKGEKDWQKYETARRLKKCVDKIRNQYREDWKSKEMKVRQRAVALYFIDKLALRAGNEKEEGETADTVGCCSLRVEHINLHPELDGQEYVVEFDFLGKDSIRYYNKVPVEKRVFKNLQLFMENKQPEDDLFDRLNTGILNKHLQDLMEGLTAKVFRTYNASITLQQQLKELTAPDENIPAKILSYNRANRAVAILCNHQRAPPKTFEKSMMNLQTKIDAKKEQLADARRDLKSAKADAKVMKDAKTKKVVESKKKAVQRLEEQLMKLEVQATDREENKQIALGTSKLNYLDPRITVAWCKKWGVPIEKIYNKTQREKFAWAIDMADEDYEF
Method in brief: (§3)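 Relaxation assay with 100 ng pBR322 plasmid DNA and 1 unit recombinant human topo I. Buffer was 10 mM Tris–HCl pH 7.9, 150 mM NaCl, 0.1% BSA, 1 mM spermidine and 5% glycerol, incubated 37 °C for 30 min with or without compound. Products were run on a 1% agarose gel in TAE at 15 V for 7 h and stained with ethidium bromide (0.5 µg/mL) for 30 min.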

[3] = molecular target: T1, DNA topoisomerase 1 (Homo sapiens); assay: Inhibition of recombinant human DNA topoisomerase-1 assessed as relaxation of supercoiled DNA pBR322 at 20 uM after 30 mins by agarose gel electrophoresis relative to control; method in brief: as §3
HeLa = assay: Cytotoxicity against human HeLa cells measured on day 4 by CCK8 assay; assay type: functional, cell-based; conditions: 96 h; method in brief: as §1
[4] = molecular target: DNA topoisomerase 2-alpha (Homo sapiens) (UniProt P11388); assay: Inhibition of recombinant human DNA topoisomerase-2alpha using supercoiled pBR322 plasmid DNA as substrate at 20 uM after 30 mins by agarose gel electrophoresis relative to control; method in brief: as §2

Row | inhibition [1] [%] | inhibition [2] [%] | inhibition [3] [%] | inhibition [4] [%] | SMILES | IC50 (T47D) [µM] | IC50 (HCT-15) [µM] | IC50 (DU-145) [µM] | IC50 (HeLa) [µM]
1 | 14.8 | 5.9 | 2.8 |  | Oc1ccc(-c2cc(-c3cccnc3)cc(-c3cccc(O)c3)n2)cc1 | > 50 | > 50 | 6.39 | > 50
2 | 11.9 | 2.4 |  |  | Oc1ccc(-c2cc(-c3ccccn3)cc(-c3cccc(O)c3)n2)cc1 | 0.98 | > 50 | 1.98 | 1.93
3 | 95 | 37.4 | 1.3 | 19.7 | Oc1ccc(-c2cc(-c3ccoc3)cc(-c3cccc(O)c3)n2)cc1 | 2.61 | 0.93 | 2.7 | 3.31
4 | 65.5 | 0.8 |  | 4.3 | Oc1ccccc1-c1cc(-c2ccccn2)cc(-c2ccccc2O)n1 | > 50 | > 50 | > 50 | > 50
5 | 78.2 | 10.2 |  | 11 | Oc1cccc(-c2cc(-c3ccsc3)cc(-c3ccccc3O)n2)c1 | > 50 | > 50 | > 50 | > 50
6 | 11.2 | 2.1 | 1.9 |  | Oc1cccc(-c2cc(-c3cccnc3)cc(-c3cccc(O)c3)n2)c1 | > 50 | > 50 | > 50 | > 50
7 | 88.2 | 97.8 | 0 | 20.6 | Oc1cccc(-c2cc(-c3ccco3)cc(-c3cccc(O)c3)n2)c1 | 3.52 | 1.89 | 2.15 | 5.99
8 | 55.9 | 77.2 | 0.2 | 10.8 | Oc1ccccc1-c1cc(-c2cccs2)cc(-c2ccccc2O)n1 | > 50 | > 50 | > 50 | > 50
9 | 81.2 | 90.1 | 0 | 21.5 | Oc1cccc(-c2cc(-c3ccco3)cc(-c3ccccc3O)n2)c1 | 0.82 | > 50 | 1.79 | > 50
10 | 7.3 | 44.2 | 2 |  | Oc1cccc(-c2cc(-c3ccoc3)cc(-c3cccc(O)c3)n2)c1 | 2.59 | 1.02 | 1.65 | 4.63
11 | 12 | 74.9 | 0 |  | Oc1ccc(-c2cc(-c3ccoc3)cc(-c3ccc(O)cc3)n2)cc1 | 3.46 | 1.53 | 3.44 | 3.42
12 | 52.2 | 89.1 | 0.2 | 13.3 | Oc1ccccc1-c1cc(-c2ccco2)cc(-c2ccccc2O)n1 | > 50 | > 50 | > 50 | > 50
13 | 62.1 | 29.5 |  | 7 | Oc1cccc(-c2cc(-c3ccoc3)cc(-c3ccccc3O)n2)c1 | > 50 | > 50 | 2.79 | > 50
14 | 5.2 | 66.4 | 0 |  | Oc1ccccc1-c1cc(-c2cccnc2)cc(-c2ccccc2O)n1 | > 50 | > 50 | > 50 | > 50
15 | 27.4 | 1.4 |  |  | Oc1ccc(-c2cc(-c3ccccn3)cc(-c3ccc(O)cc3)n2)cc1 | 1.04 | > 50 | > 50 | > 50
16 | 69.3 | 30.1 | 3.9 | 12.8 | Oc1ccc(-c2cc(-c3ccoc3)cc(-c3ccccc3O)n2)cc1 | > 50 | > 50 | 28 | > 50
17 | 7.8 | 0.2 |  |  | Oc1ccc(-c2cc(-c3ccccn3)cc(-c3ccccc3O)n2)cc1 | > 50 | > 50 | 25.4 | > 50
18 | 12.2 | 1 |  |  | Oc1ccccc1-c1cc(-c2ccoc2)cc(-c2ccccc2O)n1 | > 50 | > 50 | > 50 | > 50
19 | 84.5 | 0 |  | 4.7 | Oc1ccccc1-c1cc(-c2ccsc2)cc(-c2ccccc2O)n1 | > 50 | > 50 | > 50 | > 50
20 | 92.3 | 100 | 0 | 48.4 | Oc1ccc(-c2cc(-c3ccco3)cc(-c3ccc(O)cc3)n2)cc1 | 21.1 | 14 | > 50 | > 50
21 | 52.2 | 8.3 |  | 4.3 | Oc1cccc(-c2cc(-c3ccccn3)cc(-c3cccc(O)c3)n2)c1 | 1.41 | 3.51 | 3.61 | 6.5
22 | 91.5 | 17.1 |  | 44.7 | Oc1ccc(-c2cc(-c3ccsc3)cc(-c3cccc(O)c3)n2)cc1 | 0.76 | 1.18 | 2.23 | 2.58
23 | 74.6 | 86.3 | 0.9 | 30.3 | Oc1ccc(-c2cc(-c3cccs3)cc(-c3ccc(O)cc3)n2)cc1 | 11.7 | > 50 | 2.19 | > 50
24 | 84.8 | 83 | 0 | 13.6 | Oc1ccc(-c2cc(-c3ccco3)cc(-c3ccccc3O)n2)cc1 | > 50 | > 50 | > 50 | > 50
25 | 88.6 | 85.7 | 1.1 | 21.5 | Oc1ccc(-c2cc(-c3cccs3)cc(-c3cccc(O)c3)n2)cc1 | 0.78 | 1.77 | 1.89 | 4.14
26 |  |  |  |  | COc1cccc2c1C(=O)c1c(O)c3c(c(O)c1C2=O)C[C@@](O)(C(=O)CO)C[C@@H]3O[C@H]1C[C@H](N)[C@H](O)[C@H](C)O1 [DOXORUBICIN] | 1.34 | 1.23 |  | 0.88
27 | 80.6 | 13.8 |  | 9.7 | Oc1ccc(-c2cc(-c3ccsc3)cc(-c3ccccc3O)n2)cc1 | > 50 | > 50 | > 50 | > 50
28 |  |  |  |  | CC[C@@]1(O)C(=O)OCc2c1cc1n(c2=O)Cc2cc3ccccc3nc2-1 [CAMPTOTHECIN] | 1.84 | 2.82 | 0.02 | 0.18
29 | 8.3 | 1.5 | 0 |  | Oc1ccc(-c2cc(-c3cccnc3)cc(-c3ccccc3O)n2)cc1 | > 50 | > 50 | > 50 | > 50
30 |  |  |  |  | COc1cc([C@@H]2c3cc4c(cc3[C@@H](O[C@@H]3O[C@@H]5CO[C@@H](C)O[C@H]5[C@H](O)[C@H]3O)[C@H]3COC(=O)[C@H]23)OCO4)cc(OC)c1O [ETOPOSIDE] | 13.7 | 18.9 | 2.09 | 7.32
